Most compounds without a hit are left out; they make up all but 3.5% or so of the library.
MrgX1 agonist = agonists of human MrgX1 receptor | MrgX1-HEK293 cells, Fluo-4 calcium fluorescence, agonist mode; stronger effect = higher value | AID 588627 | B-score at 10 µM | 0.44% of 310,000 active | Q96LB2;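 active = calcium response B-score plate-corrected fluorescence ratio at least 3 library SD, with starting fluorescence B-score inside 5 SD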
Target sequence (Q96LB2 whole entry, looked up): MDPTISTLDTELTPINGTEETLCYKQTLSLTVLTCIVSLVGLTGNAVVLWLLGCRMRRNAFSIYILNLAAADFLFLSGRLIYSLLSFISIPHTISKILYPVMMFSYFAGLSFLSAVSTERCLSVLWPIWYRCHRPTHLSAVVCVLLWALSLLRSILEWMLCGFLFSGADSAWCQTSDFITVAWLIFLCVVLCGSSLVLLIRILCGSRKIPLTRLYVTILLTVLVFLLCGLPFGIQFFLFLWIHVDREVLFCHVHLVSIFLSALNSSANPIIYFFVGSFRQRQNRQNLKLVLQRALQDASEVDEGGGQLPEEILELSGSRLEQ
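times = overnight plating, then 30 min 37 °C plus 30 min room-temperature dye loading | assay system = stable human MrgX1 HEK293 cell line | input = fifteen thousand cells per well | signal = kinetic calcium dye fluorescence, Fluo-4 NW | dosing = compound delivered in addition one of three | read-out = B-scored fluorescence response ratio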
RGS4 block = human RGS4 inhibition. P49798. B-score at 10 µM. HEK293 M3R/RGS4 inducible, Fluo-4 calcium flux; stronger effect = higher value; triggered by carbachol at its EC20. 0.45% of 310,000 active;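 active = B-score, a plate-corrected calcium signal, over three deviations above library mean, with baseline fluorescence within five deviations of library mean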;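 also: RGS4 expression induced by doxycycline in cells with stable M3 receptor; B-score is computed from the integrated fluorescence ratio over baseline after carbachol; higher B-score means a larger calcium signal and so more RGS4 inhibition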
Target sequence (P49798 whole entry, looked up): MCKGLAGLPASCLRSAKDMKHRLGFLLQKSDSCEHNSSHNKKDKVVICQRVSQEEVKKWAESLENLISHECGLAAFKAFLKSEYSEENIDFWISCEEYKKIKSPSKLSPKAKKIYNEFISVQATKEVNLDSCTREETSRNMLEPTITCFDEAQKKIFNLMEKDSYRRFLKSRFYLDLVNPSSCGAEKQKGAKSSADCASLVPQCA
MrgX1 PAM = allosterically activates human MrgX1 receptor signaling; MrgX1-HEK293, Fluo-4 calcium flux, FDSS; stronger effect = higher value; B-score at 10 µM; Q96LB2; 0.63% of 310,000 active;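 active = plate-corrected calcium response at least 3 library SD above typical, normal starting fluorescence, not activating the receptor alone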;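 also: compound read alongside a low EC10 to EC30 dose of BAM8-22 agonist; peak minus trough fluorescence over baseline measured at the second addition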
MrgX1 antag = human MrgX1 receptor antagonism, primary screen. Q96LB2. MRGX1-HEK293 calcium flux, Fluo-4, BAM8-22 antagonism; stronger effect = lower value. B-score at 10 µM. 1.3% of 310,000 active. AID 588676;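 active = calcium-response B-score plate-corrected more than 3 library SD below zero, starting fluorescence within 5 deviations, no agonist response on first addition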;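 also: peak minus trough fluorescence over baseline after final BAM8-22 challenge near maximal dose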
RGS4 act = RGS4 potentiation or activation. HEK293 M3R/inducible RGS4, carbachol calcium flux Fluo4; stronger effect = lower value. B-score at 10 µM. 0.92% of 310,000 active;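 active = B-score of the integrated calcium signal more than 4 SD below the library mean, with starting fluorescence not abnormally high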;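 also: negative B-score means reduced calcium response which marks RGS4 activation or potentiation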
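Material: M3R-expressing HEK293 line, RGS4 induced by doxycycline | Schedule: Overnight RGS4 induction, 30 min dye load 37 °C, 20 min compound RT | Measured by: Fluo4 fluorescence kinetic imaging of calcium | Read-out: Integrated calcium ratio converted to B score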
RGS4 block valid = validation of RGS4 inhibitors; HEK293 M3R/RGS4, carbachol calcium Fluo-4 fluorescence; carbachol added at its EC20; 0 = buffer wells, 100 = carbachol control; calcium response, % at 10 µM; AID 492999; shares compounds with RGS4 block; 65% of 1,700 active;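 active = duplicate-averaged calcium response above the buffer-only control mean plus 5 SD of those controls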;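 also: integrated fluorescence ratio F max minus min over baseline F0; higher response in RGS4-induced cells means RGS4 inhibition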
RGS4 uninduced = non-induced cell nonspecific activity of RGS4 inhibitors | shares compounds with RGS4 block | activity (percent), % at 10 µM | 20% of 1,900 active | HEK293 M3R non-induced, carbachol calcium Fluo-4; submaximal (EC20) carbachol stimulus; buffer wells 0%, carbachol control wells 100% | AID 493000; call rule not given here;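 also: RGS4 induction absent so cells express M3R without RGS4; higher means more calcium signal and flags a non-specific hit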
M3R basal Ca ctr = second RGS4 inhibitor counter-screen in uninduced cells lacking carbachol. shares compounds with RGS4 block. HEK293 M3R/RGS4 non-induced, Fluo-4 calcium, no carbachol; normalised: buffer wells 0%, carbachol wells 100%. calcium response (agonist-mode artifact), % at 10 µM. 22% of 1,900 active. AID 493001;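 active = duplicate-averaged calcium rise in uninduced cells above buffer wells' mean plus 5 SD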
* marks the source's active call; other numbers are inactive results; i = inactive; · = not tested or not shown.

SMILES | MrgX1 agonist | RGS4 block | MrgX1 PAM | MrgX1 antag | RGS4 act | RGS4 block valid | RGS4 uninduced | M3R basal Ca ctr
O=C1c2[nH]nc(-c3ccccc3O)c2C(c2cccc(Cl)c2)N1Cc1ccco1 (configuration not stated) | i | 8.08* | i | i | i | 25.0%* | i | i
CCOc1ccc(-c2[nH]ncc2-c2csc(C)n2)c(O)c1 | i | i | i | i | i | · | · | ·
Nc1nc(Nc2ccccc2)sc1C(=O)c1ccccc1 | i | 12.6* | i | i | i | 23.0%* | 37.5%* | i
Cc1ccc(/C=C/C2=NN(Cc3ccccc3)C(=O)CC2)cc1 | i | i | i | i | i | · | · | ·
CC(=O)Nc1ccc(Nc2cc(C)nc3c(-c4ccc(Cl)cc4)c(C)nn23)cc1 | i | i | i | i | i | · | i | i
COc1cc(/C=C2/C(=O)NN(c3ccccc3)C2=O)cc(Br)c1O | 31.3* | 5.72* | i | i | i | 5.5%* | i | i
CCc1ccc(-c2cc(C(=O)N/N=C/c3c[nH]c4ccccc34)[nH]n2)cc1 | i | 4.87* | i | i | i | i | i | i
COc1cc(-c2cc(C(=O)N(C)Cc3ccccc3)c3ccccc3n2)cc(OC)c1OC | i | i | i | i | i | · | · | ·
COc1ccc(OC)c(NC(=O)C(=O)NCc2ccncc2)c1 | i | 4.81* | i | i | i | 10.5%* | i | i
COC(=O)c1cc(-c2ccc(Br)cc2)on1 | i | i | i | i | i | · | · | ·
Cc1ccc(Cn2nnc3c(=O)[nH]c(C4CCN(C(=O)Cc5cccs5)CC4)nc32)cc1 | i | i | i | i | i | · | i | i
CO/C=C\C=C/c1nnn(-c2ccc(Cl)cc2)n1 | i | 7.46* | i | i | i | i | i | 8.0%*
Cc1ccccc1-n1c(SCC(=O)N/N=C/c2sccc2C)nc2ccccc2c1=O | i | 5.54* | i | i | i | i | i | i
CCc1c(C2(O)CCCCC2)[nH]c2ccc(C(F)(F)F)cc12 | i | i | i | i | i | · | · | ·
COc1ccc(NS(=O)(=O)c2ccc(N3CCCC3)c(NC(=S)Nc3cccc(S(=O)(=O)N(C)C)c3)c2)cc1 | i | i | i | i | i | · | · | ·
N#CCSc1n[nH]c2nc3c(c(=O)n12)C1(CCCCC1)Cc1ccccc1-3 | i | i | i | i | i | · | · | ·
COc1ccc(N(Cc2cc3ccc(C)cc3[nH]c2=O)C(=O)c2ccco2)cc1 | i | i | i | i | i | i | i | i
Cc1noc(C)c1-c1nc(CS(=O)(=O)c2ccccc2)no1 | i | i | i | i | i | · | · | ·
Clc1ccc(CO/N=C/c2cccs2)cc1 | i | i | i | i | i | · | · | ·
O=C1c2ccccc2NC(c2ccc(-c3cccc([N+](=O)[O-])c3)o2)N1O (configuration not stated) | i | i | i | i | i | · | i | i
Nc1nc(Nc2ccccc2)nc(NCc2ccco2)c1[N+](=O)[O-] | i | i | i | i | i | i | i | i
COc1ccc(/C=C/C(=O)c2ccc([N+](=O)[O-])o2)cc1OC | i | i | i | i | i | · | i | i
O=C(O)CCCN1C(=O)/C(=C\c2ccco2)SC1=S | · | i | · | · | i | · | · | ·
CCN(CC)CCN(C(=O)c1ccc2c(c1)CCCC2)c1nc2ccc(OC)cc2s1 | i | i | i | i | i | i | i | i
COc1cc(C(=O)OCn2nnc3ccccc3c2=O)cc(OC)c1OC | i | i | i | i | i | · | · | ·
SMILES | MrgX1 agonist | RGS4 block | MrgX1 PAM | MrgX1 antag | RGS4 act | RGS4 block valid | RGS4 uninduced | M3R basal Ca ctr
Cc1ccc(N(Cc2cc3ccc(C)cc3[nH]c2=O)C(=O)c2ccco2)cc1 | i | i | i | i | i | i | i | i
O=C(COc1ccc(Cl)cc1)NCc1ccncc1 | i | i | i | i | i | · | · | ·
c1ccc2c(c1)nc(N1CCCCC1)c1ccccc12 | i | 7.6* | i | i | i | 53.5%* | 84.0%* | i
C=CCn1c(CSc2ccccc2[N+](=O)[O-])n[nH]c1=S | i | i | i | i | i | · | · | ·
Cc1ccc2cc(CN(C(=O)c3ccco3)c3ccccc3)c(=O)[nH]c2c1 | i | 5.37* | i | i | i | i | i | i
O=C(Nc1cccc(-c2cn3c(n2)SCC3)c1)c1ccc2ccccc2n1 | i | i | i | i | i | · | · | ·
O=C(CCl)Nc1cccc(Oc2cnccn2)c1 | i | i | i | i | i | · | · | ·
Cc1cc(C)c2sc(NNC(=O)c3ccc(S(=O)(=O)N4CCc5ccccc5C4)cc3)nc2c1 | i | i | i | i | i | · | i | i
COC(=O)c1cc2c(ccn2-c2ccc(F)cc2)n1Cc1ccc(OC)cc1 | i | i | i | i | i | · | · | ·
Cc1nc2ccccc2c(=O)n1NC(=O)c1ccc(Cl)c(Cl)c1 | i | i | i | i | i | · | · | ·
COc1cc(/C=N/NC(=O)c2ccccn2)ccc1OC(=O)c1cccs1 | i | i | i | i | i | · | · | ·
COc1ccc(C(=O)/C(=C\c2ccco2)N2C=CC=CC2=C(C#N)C#N)cc1 | i | 25.1* | i | i | i | 37.0%* | i | 20.5%*
Cc1ccc(/C=C/C(=O)N2CCN(c3ncccn3)CC2)o1 | i | 13.9* | i | i | i | 17.0%* | i | i
C=CCNC(=S)NNc1nc2c(c(=O)[nH]1)C1(CCCCC1)Cc1ccccc1-2 | i | 10.7* | i | i | i | 34.0%* | i | i

High-throughput results from PubChem BioAssay.
